# Hits are enriched below; roughly 6.1% of the tested compounds scored in any of these assays.
# Yeast growth inh – yeast BB579 growth reduction in restrictive medium; inhibition, % at 10 µM; S. cerevisiae BB579 growth, OD615, 48 h; AID 804; 0.51% of 140,000 active;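 active means inhibition above a set limit, 3 SD over the mean compound inhibition, cut at about 44% in these data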
#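 controls = amphotericin B 10 µg/mL, positive | assay system = DeaD yeast strain BB579 | schedule = 48 h compound exposure at 30 °C after 4 h preincubation | detection = OD615 turbidity measurement | medium = restrictive CSMM-D medium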
# Yeast lifespan up – yeast lifespan extension | S. cerevisiae growth with nicotinamide, OD615; deaD strain in restrictive glucose medium | inhibition of the nicotinamide effect, % at 10 µM | 0.68% of 130,000 active | AID 775;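 active means inhibition above a set limit, placed 3 SD over the median of all compounds, cut at about 26% in these data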
#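 Buffer or medium: CSMM-D glucose medium, restrictive; test system: modified budding yeast, DeaD strain; compound: single dose 10 µM compound, 0.25% DMSO; schedule: culture preincubation 4 h, compound exposure 48 h, both 30 °C; detection: optical density (absorbance) at 615 nm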
# Measles CPE – protection of cells from measles virus; Measles virus-infected cells, CPE protection, absorbance; protection (pct of control), % at 4 µM; 1.5% of 140,000 active; AID 841; in the data active means protection mostly above about 24%, no sharp cut-off; inactive means mostly below about 26%
# RAM network inh – blocks the yeast RAM network; S. cerevisiae dse1pr::URA3 reporter, 5-FOA growth OD615, 2 d; analog-sensitive cbk1-as2 kinase mutant strain; inhibition, % at 50 µM; 1.8% of 190,000 active; AID 868;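 active means inhibition above a set limit, 3 SD over mean compound inhibition, cut at about 8.4% in these data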;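 further: inhibition rescues growth on 5-FOA so higher OD means more RAM inhibition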
# WT yeast gro inh – growth inhibition of WT yeast, mitochondrial fusion screen. mitochondrial fusion phenotypic screen, WT strain. inhibition, % at 10 µM. 2.1% of 190,000 active. AID 1362; in the data active means inhibition above about 58%; tested in S. cerevisiae
# hDAT+cocaine – changed human dopamine transporter uptake under cocaine IC80 | Q01959 | 1.3% of 110,000 active | B-score at 10 µM | AID 449768 | LLC-PK1 hDAT cells, [14C]-dopamine uptake with cocaine IC80; actives deviate in either direction;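 active means Z score or B-score, a plate-position-corrected score, falls beyond the plate's 99.7% confidence bounds, in either direction; inactive means both scores lie inside the 99.7% bounds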
# Target sequence (Q01959 whole entry, looked up): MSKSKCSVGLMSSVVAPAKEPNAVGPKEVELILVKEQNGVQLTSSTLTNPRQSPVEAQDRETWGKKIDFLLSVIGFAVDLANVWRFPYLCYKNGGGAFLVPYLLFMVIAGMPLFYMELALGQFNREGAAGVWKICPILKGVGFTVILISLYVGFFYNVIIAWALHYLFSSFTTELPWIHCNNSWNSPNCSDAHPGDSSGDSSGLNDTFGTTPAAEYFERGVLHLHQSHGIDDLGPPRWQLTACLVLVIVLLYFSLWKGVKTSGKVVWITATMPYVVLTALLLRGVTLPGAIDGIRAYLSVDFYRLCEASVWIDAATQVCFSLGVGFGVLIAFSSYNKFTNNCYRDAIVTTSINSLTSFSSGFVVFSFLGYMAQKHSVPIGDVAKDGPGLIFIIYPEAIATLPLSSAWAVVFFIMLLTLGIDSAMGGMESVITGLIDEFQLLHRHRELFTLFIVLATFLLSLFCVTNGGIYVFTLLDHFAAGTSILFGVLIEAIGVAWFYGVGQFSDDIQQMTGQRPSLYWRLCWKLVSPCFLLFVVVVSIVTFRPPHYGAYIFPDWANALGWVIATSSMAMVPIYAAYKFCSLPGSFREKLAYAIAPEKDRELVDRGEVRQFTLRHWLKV
# Numbers stand for hits; 0 = inactive; - = not tested or not shown.
SMILES,Yeast growth inh,Yeast lifespan up,Measles CPE,RAM network inh,WT yeast gro inh,hDAT+cocaine
COc1cc2c(cc1OC)C1(Nc3c-2c(C)nn3-c2ccccc2)C(=O)Nc2ccccc21 (stereo unspecified),0,0,0,9.3,0,-
Cc1c(OCc2ccc(C(=O)O)o2)ccc2c3c(c(=O)oc12)CCC3,0,0,0,9.4,0,0
O=C(COC(=O)c1ccc(Br)o1)Nc1cccc(S(=O)(=O)N2CCCCCC2)c1,0,0,34.4,0,0,0
Cc1cc(C)c(C#N)c(SCC2COc3ccccc3O2)n1 (stereo unspecified),0,0,0,8.5,0,0
CC(C)(C)C(=O)COC(=O)c1ccc(O)cc1,0,0,55,0,0,0
CCN(CC)S(=O)(=O)c1cc(NS(=O)(=O)c2cccc(Cl)c2)ccc1C,0,0,0,0,0,-
COC(CNC(=O)C1CCCN(S(=O)(=O)c2c(C)noc2/C=C/c2cccs2)C1)OC (stereo unspecified),-,-,-,0,0,-
CC(=O)c1ccc(N2CCN(CC(=O)Nc3cc(C)on3)CC2)cc1,-,-,-,0,0,-
C=CC[n+]1ccc(/C=C2\C=Cc3cc(C)ccc3N2CC)c2ccccc21,-,-,-,0,87,-
Cc1ccnn2cc3c(=O)n(C)c(=O)n(C)c3c12,63.7,0,0,0,0,-
Cc1ccc(C2CC(c3cccs3)=NN2S(=O)(=O)c2ccc(C)cc2)cc1 (stereo unspecified),0,0,0,0,61,-
Cc1ccc(C)c(-n2c(SCC(=O)NC(C(=O)O)C(C)C)nnc2-c2cccc(Cl)c2)c1 (stereo unspecified),-,-,-,0,0,-
CCn1cc(C2=NC(C(C)C)CO2)c2ccccc21 (stereo unspecified),0,0,0,0,0,0
Cc1cc2nc(-c3ccc(SCC(=O)Nc4ccc(S(=O)(=O)NC5CC5)cc4)nc3)[nH]c2cc1C,0,0,0,9.3,0,-
O=C(NCc1ccccc1Cl)c1ccc(S(=O)(=O)Nc2cccc(C(F)(F)F)c2)cc1,0,0,0,0,0,-
CCCCCc1ccc(OCCCC[n+]2ccc(C)cc2)c(CCCCC)c1,-,-,-,0,98,-
CC(=O)Oc1cc2oc(=O)c3c(c2cc1Cl)CCC3,0,0,0,0,0,5.64
COc1cccc(C(=O)Nc2nnc(-c3ccc(Cl)cc3)o2)c1,-,-,-,-,0,0
S=C(NCC1CCCO1)N1CCN(Cc2ccccc2Cl)CC1 (stereo unspecified),-,-,-,0,0,-
C/C=C(/C)C(=O)OC(C)(C)[C@@H]1Cc2c(ccc3ccc(=O)oc23)O1,0,0,0,0,0,0
CC(C)CCOCC(=O)Nc1cccc(C(=O)O)c1,0,0,0,0,0,0
O=C(CNC(=O)c1cccc(F)c1)N/N=C/c1cc(Br)ccc1OCc1ccccc1,0,0,0,0,0,-
CCOC(=O)C(=CNc1ccc(C)cc1C)C(=O)OCC,0,0,37,0,0,0
COc1ccc(C2CC(c3ccc(Br)cc3)=NN2C(=O)c2cccnc2)cc1 (stereo unspecified),0,0,0,0,64,-
CCCCC(=O)Nc1cccc(-c2nnc(-c3ccccc3)o2)c1,0,0,0,0,0,2.81
SMILES,Yeast growth inh,Yeast lifespan up,Measles CPE,RAM network inh,WT yeast gro inh,hDAT+cocaine
CC[n+]1c(C=C2C=C(C)OC(C)=C2)sc2ccccc21,-,-,-,0,69,-
O=C(c1cc(COc2c(F)cccc2F)on1)N1CCC(c2ccccc2Cl)C1 (stereo unspecified),-,-,-,8.4,0,-
COc1cccc(-c2cc(C(F)(F)F)nc(-n3cc(C)cn3)n2)c1,-,-,-,0,0,-
O=C(CN1CCCC1)N1c2ccccc2Sc2ccc(C(F)(F)F)cc21,0,-,0,0,0,0
COCCNC(=O)CSc1ccccc1C(=O)O,-,-,-,0,0,-
O=C1CC(c2ccccc2)CC(=O)C1Sc1ccc(Cl)cc1 (stereo unspecified),0,40,0,0,0,-
O=S(=O)(Cc1cccc(C(F)(F)F)c1)c1ncn[nH]1,-,-,-,0,0,-
O=C(CN1CCN(c2ccccc2)CC1)Nc1ccc(Oc2ccccc2)cc1,0,0,0,0,60,0
O=C1CC(c2ccccc2)CC(O)=C1C=NCCN1CCNCC1 (stereo unspecified),0,35,0,0,0,0
COc1ccc(-c2cc(CN3C(=O)c4ccccc4C3=O)on2)cc1,-,-,-,-,-,0
Cc1c(CCO)c(=O)[nH]n1C(=O)c1ccc(F)cc1,0,0,0,0,0,0
O=C(c1ccc2c3n(nc2c1)-c1ccccc1CO3)N1CCCCC1,-,-,-,-,-,2.6
O=C(Oc1c(CN2CCOCC2)cc(Cl)c2cccnc12)c1ccc(F)cc1,0,28,0,0,0,0
CC(C)(C)C1CCc2[nH]c3ccccc3c(=O)c2C1 (stereo unspecified),0,0,0,0,82,0
C=CCc1c(NCCO)nc(C)[nH]c1=O,-,-,-,0,0,-
COc1ccccc1/C=C/C(=O)c1cc(Br)ccc1OC(=O)c1ccco1,-,-,-,-,-,2.58
O=C(Nc1nnc(CC(=O)N2CCCC2)s1)c1cnccn1,-,-,-,-,0,-
NC1=NC(=O)/C(=C\c2ccsc2)S1,-,-,-,0,0,-
COC(=O)c1ccc(N2C(=O)CC(N3CCOCC3)C2=O)cc1 (stereo unspecified),0,0,40.2,0,0,0
CC[C@@H](C)C(NC(=O)OC(C)(C)C)c1cn([C@@H](Cc2ccc(O)cc2)C(=O)N2CCN(C(=O)OC(C)(C)C)CC2)nn1 (stereo partly specified),-,-,-,0,0,2
O=c1c2ccccc2nc(SCc2cc(F)ccc2F)n1C1CCCC1,0,0,30.7,0,0,0
CC(Oc1cc(F)ccc1[N+](=O)[O-])C(=O)N(C)CC(=O)Nc1ccccc1C(F)(F)F (stereo unspecified),-,-,-,0,0,-
CCOC(=O)C1C(=O)NC(c2ccccc2)=NC1c1ccc(O)c(OC)c1 (stereo unspecified),-,-,-,0,0,-
CCOCCCNC(=O)c1ccc(OC)cc1,0,0,0,0,0,0
CCOCCCNC(=O)c1ccc(Br)cc1,47,0,0,0,0,0
SMILES,Yeast growth inh,Yeast lifespan up,Measles CPE,RAM network inh,WT yeast gro inh,hDAT+cocaine
COc1ccccc1-n1cnnc1SCc1csc(-c2ccccc2)n1,0,0,0,0,0,0
S=C(Nc1ccc(N2CCOCC2)cc1)Nc1ccc2nc(-c3ccco3)c(-c3ccco3)nc2c1,0,37,0,0,0,-
O=c1c(-c2ccc(Cl)cc2)[n+]([O-])c2ccccc2n1O,100,0,0,0,0,0
CCN(CC)S(=O)(=O)c1cccc(C(=O)Nc2ccccc2C(=O)N2CCOCC2)c1,0,0,47,0,0,0
Cc1[nH]c(=O)cc2ccccc12,0,0,0,0,0,0
COc1ccc(/C=C2\N=C(SC)SC2=O)cc1OC,0,0,39.7,0,0,0
O=S(=O)(NC1CCCCC1Oc1ccccc1)c1ccc(Cl)cc1 (stereo unspecified),0,0,0,0,61,-

# Source: PubChem (several laboratories)
